Results taken from ChEMBL document CHEMBL1123925 (J Med Chem, 1987).
pIC50: −log10 of the molar value.

Tests used:
[1] = molecular target: GABA-A receptor; anion channel; test: Displacement of [3H]GABA from Gamma-aminobutyric acid A receptor ofrat brain membranes; set-up: species or system Rattus norvegicus
Procedure, shortened: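 Male Wistar rat whole-brain synaptic membranes, frozen at -20 °C for at least 18 h, Triton X-100 (0.05%) treated at 37 °C for 30 min. Filtration, scintillation counting. Nonspecific binding with 100 μM muscimol. IC50 by log-probit analysis; means of two triplicate experiments.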

[2] = molecular target: GABA B receptor (Rattus norvegicus, UniProt O88871+Q9Z0U4); test: Displacement of [3H]baclofen from Gamma-aminobutyric acid type B receptor of rat brain membranes; format: cell membranes, Membrane
Procedure, shortened: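 Rat whole-brain synaptic membranes were water-washed and frozen at -20 °C for at least 18 h. They were then washed repeatedly in 50 mM Tris-HCl pH 7.4 with 2.5 mM CaCl2 at 20 °C. The assay was stopped by centrifugation and read by scintillation counting. IC50 values are means of two experiments.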

GABA B receptor, sequence (Q9Z0U4 whole entry): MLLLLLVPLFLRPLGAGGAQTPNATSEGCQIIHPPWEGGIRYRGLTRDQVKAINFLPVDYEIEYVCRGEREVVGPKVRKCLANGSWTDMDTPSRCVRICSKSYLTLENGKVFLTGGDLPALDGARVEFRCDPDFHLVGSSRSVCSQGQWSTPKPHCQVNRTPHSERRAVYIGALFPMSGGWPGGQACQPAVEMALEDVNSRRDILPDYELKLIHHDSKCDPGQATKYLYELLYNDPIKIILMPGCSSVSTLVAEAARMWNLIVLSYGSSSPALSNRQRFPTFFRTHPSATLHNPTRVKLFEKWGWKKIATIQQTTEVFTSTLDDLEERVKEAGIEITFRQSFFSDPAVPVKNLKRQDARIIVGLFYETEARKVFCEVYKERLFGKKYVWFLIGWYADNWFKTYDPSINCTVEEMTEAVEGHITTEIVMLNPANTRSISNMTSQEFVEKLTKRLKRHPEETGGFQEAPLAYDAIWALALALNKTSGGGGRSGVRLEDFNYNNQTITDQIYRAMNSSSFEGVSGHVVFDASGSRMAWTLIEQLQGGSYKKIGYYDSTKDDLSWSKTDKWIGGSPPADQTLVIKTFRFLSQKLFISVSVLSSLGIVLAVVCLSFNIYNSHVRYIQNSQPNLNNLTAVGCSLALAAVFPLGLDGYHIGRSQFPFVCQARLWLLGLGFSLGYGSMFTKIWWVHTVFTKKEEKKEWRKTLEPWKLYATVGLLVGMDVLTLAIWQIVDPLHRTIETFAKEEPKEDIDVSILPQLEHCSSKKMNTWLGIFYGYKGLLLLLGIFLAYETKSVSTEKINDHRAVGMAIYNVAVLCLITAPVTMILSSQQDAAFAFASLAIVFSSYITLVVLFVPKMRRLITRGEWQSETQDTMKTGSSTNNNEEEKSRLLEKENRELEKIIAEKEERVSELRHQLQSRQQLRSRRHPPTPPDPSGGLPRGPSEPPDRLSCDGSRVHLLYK
GABA B receptor, sequence (O88871 whole entry): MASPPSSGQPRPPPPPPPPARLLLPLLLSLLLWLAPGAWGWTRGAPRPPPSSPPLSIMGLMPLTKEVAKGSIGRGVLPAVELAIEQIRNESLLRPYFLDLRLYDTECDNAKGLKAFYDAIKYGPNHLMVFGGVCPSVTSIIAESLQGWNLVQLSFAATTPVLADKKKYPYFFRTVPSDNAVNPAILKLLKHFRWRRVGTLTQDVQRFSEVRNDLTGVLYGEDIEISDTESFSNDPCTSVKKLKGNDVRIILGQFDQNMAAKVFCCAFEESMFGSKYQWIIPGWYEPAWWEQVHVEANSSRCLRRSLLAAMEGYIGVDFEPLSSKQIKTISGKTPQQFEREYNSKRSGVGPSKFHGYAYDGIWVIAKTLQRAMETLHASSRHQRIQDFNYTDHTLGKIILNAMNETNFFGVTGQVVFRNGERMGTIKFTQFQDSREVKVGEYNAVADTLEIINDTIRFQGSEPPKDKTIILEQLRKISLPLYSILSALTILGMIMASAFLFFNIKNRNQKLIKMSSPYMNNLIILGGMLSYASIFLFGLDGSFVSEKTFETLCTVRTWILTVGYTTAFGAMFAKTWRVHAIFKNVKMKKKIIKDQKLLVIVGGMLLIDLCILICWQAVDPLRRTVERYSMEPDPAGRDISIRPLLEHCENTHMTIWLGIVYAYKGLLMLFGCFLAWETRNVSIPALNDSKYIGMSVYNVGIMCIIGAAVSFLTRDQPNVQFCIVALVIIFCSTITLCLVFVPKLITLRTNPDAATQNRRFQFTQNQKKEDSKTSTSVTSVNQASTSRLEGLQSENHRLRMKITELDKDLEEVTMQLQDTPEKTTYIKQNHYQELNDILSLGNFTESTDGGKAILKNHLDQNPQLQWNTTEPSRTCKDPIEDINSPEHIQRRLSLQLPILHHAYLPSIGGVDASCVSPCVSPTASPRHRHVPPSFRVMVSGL

Compound | pIC50 [1] | pIC50 [2]
CC(C)Oc1ccc(C(CN)CC(=O)O)cc1 (centres undefined) | < 4.00 | –
NCC(CC(=O)O)C1Cc2ccccc2O1 (centres undefined) | < 4.00 | < 4.00
COc1ccc2oc(C(CN)CC(=O)O)cc2c1 (centres undefined) | < 4.00 | 5.25
NCC(CC(=O)O)c1ccc(OCc2ccc(Cl)s2)cc1 (centres undefined) | < 4.00 | –
COc1ccc2c(c1)CC(C(CN)CC(=O)O)O2 (centres undefined) | < 4.00 | < 4.00
NCC(CC(=O)O)c1ccc(O)cc1 (centres undefined) | < 4.00 | < 4.00
NCC(CC(=O)O)c1cc2ccccc2o1 (centres undefined) | < 4.00 | 4.74
NCC(CC(=O)O)c1ccc(OCc2ccccc2)cc1 (centres undefined) | < 4.00 | < 4.00
NCC(CC(=O)O)c1ccc(OCc2ccc(F)cc2)cc1 (centres undefined) | < 4.00 | < 4.00
Cn1c(=O)oc2cc(C(CN)CC(=O)O)ccc21 (centres undefined) | < 4.00 | < 4.00
NCc1cc(=O)[nH]o1 [MUSCIMOL] | 8.00 | –
